Common to all, as to type: cell-based
Experiment [1] is described as follows: Agonist activity at full-length human RXR/LXR expressed in HEK293T cells at 5 uM after 14 to 16 hrs by dual-glo luciferase reporter gene assay relative to untreated control. As to conditions: HEK-293T, read-out: Activity. The essentials: (§1)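 RXR:LXR or RXR:PPARγ heterodimer reporter assay with test compound alone. Activation expressed relative to 0.1% DMSO vehicle. Three independent experiments, each in duplicate; mean reported.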

Experiment [2] can be described thus: Agonist activity at full-length human RXR/LXR expressed in HEK293T cells at 5 uM after 14 to 16 hrs in presence of 1 uM T0901317 by dual-glo luciferase reporter gene assay relative to T0901317. The note with it: HEK-293T, read-out: Activity. The essentials:
(§2)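 Synergy format: the test compound was co-applied with the partner-receptor reference agonist at 1 μM, either T0901317 (RXR:LXR) or rosiglitazone (RXR:PPARγ). Relative synergistic activation was derived from three independent experiments, each in duplicate; mean reported.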

The target in experiment [3] is T1, Retinoic acid receptor RXR-beta (Homo sapiens) (UniProt P28702).
T1 sequence (whole entry): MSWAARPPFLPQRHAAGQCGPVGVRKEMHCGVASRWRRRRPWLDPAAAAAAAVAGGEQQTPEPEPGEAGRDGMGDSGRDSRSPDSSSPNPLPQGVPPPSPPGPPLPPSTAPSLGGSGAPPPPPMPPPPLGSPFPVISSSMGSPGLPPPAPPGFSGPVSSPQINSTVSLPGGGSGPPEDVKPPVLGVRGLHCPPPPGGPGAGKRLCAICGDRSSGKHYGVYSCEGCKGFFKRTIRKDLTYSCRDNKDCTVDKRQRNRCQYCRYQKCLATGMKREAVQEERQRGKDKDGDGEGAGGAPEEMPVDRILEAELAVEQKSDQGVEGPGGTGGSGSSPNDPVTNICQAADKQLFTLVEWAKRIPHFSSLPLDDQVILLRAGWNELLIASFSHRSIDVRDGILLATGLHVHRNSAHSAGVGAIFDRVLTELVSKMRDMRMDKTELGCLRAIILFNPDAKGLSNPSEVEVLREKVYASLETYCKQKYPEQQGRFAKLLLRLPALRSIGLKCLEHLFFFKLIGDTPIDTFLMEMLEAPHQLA
Nature of the experiment: Agonist activity at Gal4-LBD fused RXRbeta (unknown origin) expressed in HEK293T cells at 0.1 to 3 uM after 14 to 16 hrs in presence of RXR antagonist HX531 by dual-Glo luciferase reporter gene assay.

The species named for experiment [4] is Homo sapiens. Nature of the experiment: Agonist activity at full-length human PPARgamma/RXR expressed in HEK293T cells at 5 uM after 14 to 16 hrs by dual-glo luciferase reporter gene assay relative to untreated control. An outline of the steps:
as §1

Experiment [5] addresses T2, Retinoic acid receptor RXR-gamma (Homo sapiens) (UniProt P48443).
T2 sequence (whole entry): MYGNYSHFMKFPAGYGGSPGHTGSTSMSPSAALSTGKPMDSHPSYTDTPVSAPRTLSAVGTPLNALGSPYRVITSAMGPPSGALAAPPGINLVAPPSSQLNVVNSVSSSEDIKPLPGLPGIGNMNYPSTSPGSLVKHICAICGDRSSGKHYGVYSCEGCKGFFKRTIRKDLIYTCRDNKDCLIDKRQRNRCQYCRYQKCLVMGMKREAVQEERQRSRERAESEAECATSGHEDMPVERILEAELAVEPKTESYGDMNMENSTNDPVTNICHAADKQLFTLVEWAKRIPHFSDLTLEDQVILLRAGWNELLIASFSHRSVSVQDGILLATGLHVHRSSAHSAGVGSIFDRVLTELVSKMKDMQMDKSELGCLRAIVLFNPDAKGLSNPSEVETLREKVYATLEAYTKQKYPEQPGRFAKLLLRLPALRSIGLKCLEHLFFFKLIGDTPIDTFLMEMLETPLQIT
In words: Agonist activity at Gal4-LBD fused RXRgamma (unknown origin) expressed in HEK293T cells at 0.1 to 3 uM after 14 to 16 hrs in presence of RXR antagonist HX531 by dual-Glo luciferase reporter gene assay.

The species named for experiment [6] is Homo sapiens. Nature of the experiment: Agonist activity at full-length human PPARgamma/RXR expressed in HEK293T cells at 5 uM after 14 to 16 hrs in presence of 1 uM rosiglitazone by dual-glo luciferase reporter gene assay relative to rosiglitazone. An outline of the steps:
as §2

The target of experiment [7] is T3, Retinoic acid receptor RXR-alpha (Homo sapiens) (UniProt P19793).
T3 sequence (whole entry): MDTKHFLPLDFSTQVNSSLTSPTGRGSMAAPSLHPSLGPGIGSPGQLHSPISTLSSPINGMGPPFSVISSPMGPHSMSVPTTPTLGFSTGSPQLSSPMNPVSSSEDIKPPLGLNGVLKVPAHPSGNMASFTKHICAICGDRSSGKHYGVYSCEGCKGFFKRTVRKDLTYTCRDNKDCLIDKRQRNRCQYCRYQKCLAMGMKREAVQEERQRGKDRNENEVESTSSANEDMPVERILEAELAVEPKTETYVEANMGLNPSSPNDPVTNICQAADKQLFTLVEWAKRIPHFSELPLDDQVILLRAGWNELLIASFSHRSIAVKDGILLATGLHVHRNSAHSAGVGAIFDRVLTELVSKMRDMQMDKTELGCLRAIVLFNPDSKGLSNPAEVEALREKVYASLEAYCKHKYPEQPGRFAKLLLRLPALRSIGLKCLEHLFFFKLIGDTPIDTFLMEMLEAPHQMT
Nature of the experiment: Agonist activity at Gal4-LBD fused RXRalpha (unknown origin) expressed in HEK293T cells at 0.1 to 3 uM after 14 to 16 hrs in presence of RXR antagonist HX531 by dual-Glo luciferase reporter gene assay.

Experiment [8] has as its target T4, Retinoic acid receptor RXR-gamma (Homo sapiens, UniProt P48443).
T4 sequence (P48443 whole entry): T2 sequence (whole entry)
Nature of the experiment: Agonist activity at Gal4-LBD fused RXRgamma (unknown origin) expressed in HEK293T cells after 14 to 16 hrs by dual-Glo luciferase assay. The essentials:
(§3)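 Gal4-hybrid RXRα/β/γ reporter gene assays in HEK293T cells. Fold activation is the maximal fold activation versus 0.1% DMSO.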

In experiment [9] the target is T5, Retinoic acid receptor RXR-alpha (Homo sapiens, UniProt P19793).
T5 sequence (P19793 whole entry): T3 sequence (whole entry)
Nature of the experiment: Agonist activity at Gal4-LBD fused RXRalpha (unknown origin) expressed in HEK293T cells after 14 to 16 hrs by dual-Glo luciferase assay. An outline of the steps:
as §3

Experiment [10] has as its target T6, Retinoic acid receptor RXR-beta (Homo sapiens, UniProt P28702).
T6 sequence (P28702 whole entry): T1 sequence (whole entry)
Nature of the experiment: Agonist activity at Gal4-LBD fused RXRbeta (unknown origin) expressed in HEK293T cells after 14 to 16 hrs by dual-Glo luciferase assay. The essentials:
as §3

The nature of experiment [11]: Agonist activity at full-length human RXR/LXR expressed in HEK293T cells at 1 uM after 14 to 16 hrs by dual-glo luciferase reporter gene assay relative to untreated control. As to conditions: HEK-293T, read-out: Activity. An outline of the steps:
as §1

The target of experiment [12] is T2, Retinoic acid receptor RXR-gamma (Homo sapiens). Nature of the experiment: Agonist activity at Gal4-LBD fused RXRgamma (unknown origin) expressed in HEK293T cells at 30 uM after 14 to 16 hrs by dual-Glo luciferase assay.
Experiment [13] is filed under the species Homo sapiens. In words: Agonist activity at full-length human PPARgamma/RXR expressed in HEK293T cells at 25 uM after 14 to 16 hrs by dual-glo luciferase reporter gene assay relative to untreated control. An outline of the steps: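 RXR:PPARγ heterodimer reporter assay in HEK293T cells with test compound alone. Mean relative activation is taken versus 0.1% DMSO, from three independent experiments each run in duplicate.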

Experiment [14] can be described thus: Agonist activity at full-length human RXR/LXR expressed in HEK293T cells at 25 uM after 14 to 16 hrs by dual-glo luciferase reporter gene assay relative to untreated control. The note with it: HEK-293T, read-out: Activity. An outline of the steps: as §1
Experiment [15] can be described thus: Agonist activity at full-length human RXR/LXR expressed in HEK293T cells at 25 uM after 14 to 16 hrs in presence of 1 uM T0901317 by dual-glo luciferase reporter gene assay relative to T0901317. The note with it: HEK-293T, read-out: Activity. An outline of the steps:
as §2

The target in experiment [16] is T1, Retinoic acid receptor RXR-beta (Homo sapiens). In words: Agonist activity at Gal4-LBD fused RXRbeta (unknown origin) expressed in HEK293T cells assessed as fold activation after 14 to 16 hrs by dual-Glo luciferase assay relative to untreated control. An outline of the steps:
as §3

In experiment [17] the target is T3, Retinoic acid receptor RXR-alpha (Homo sapiens). In words: Agonist activity at Gal4-LBD fused RXRalpha (unknown origin) expressed in HEK293T cells assessed as fold activation at 30 uM after 14 to 16 hrs by dual-Glo luciferase assay relative to untreated control. An outline of the steps: as §3
The target of experiment [18] is T2, Retinoic acid receptor RXR-gamma (Homo sapiens). In words: Agonist activity at Gal4-LBD fused RXRgamma (unknown origin) expressed in HEK293T cells assessed as fold activation at 30 uM after 14 to 16 hrs by dual-Glo luciferase assay relative to untreated control. An outline of the steps:
as §3

The target of experiment [19] is T3, Retinoic acid receptor RXR-alpha (Homo sapiens). In words: Agonist activity at Gal4-LBD fused RXRalpha (unknown origin) expressed in HEK293T cells assessed as fold activation after 14 to 16 hrs by dual-Glo luciferase assay relative to untreated control. An outline of the steps: as §3
Experiment [20] deals with T1, Retinoic acid receptor RXR-beta (Homo sapiens). In words: Agonist activity at Gal4-LBD fused RXRbeta (unknown origin) expressed in HEK293T cells assessed as fold activation at 30 uM after 14 to 16 hrs by dual-Glo luciferase assay relative to untreated control. An outline of the steps: as §3

Active and inactive are the calls of the source. The calls are words filed in the database; no cut-off is given here.

Turning to `CC(C)(C)c1cc(-c2ccc(CC(=O)O)cc2)cc(C(C)(C)C)c1`, the activity at 5 µM worked out at 89% in experiment [1] and 82% in experiment [2]. The Activity result in experiment [3], in [5] and in [7] was “inactive” throughout. Moreover, the values for the Activity in the experiment filed under Homo sapiens [4] and in the experiment filed under Homo sapiens [6] were 173% and 108%, respectively. For the same molecule, the EC50 in experiment [8] was found to be 3.3 µM; in experiment [9], 0.47 µM; in experiment [10], 0.8 µM.
For the molecule `O=S(=O)(c1ccccc1)N(CC(F)(F)F)c1ccc(C(O)(C(F)(F)F)C(F)(F)F)cc1` [T091317], the activity at 1 µM in [11] was 380%.
Turning to `O=C(O)c1cccc(-c2cc(Cl)cc(Cl)c2)c1`, the Activity entry in experiment [12] was “inactive”. In the experiment filed under Homo sapiens [13], this molecule displayed an Activity of 82%. For the same molecule, the activity at 25 µM in [14] was found to be 67%; in [15], 42%. Also, the EC50 in experiment [9] was 15.5 µM; in experiment [10] it was 13.1 µM.
With `Cc1cc(C)cc(-c2ccc(C(=O)O)cc2)c1`, the fold change (FC) in [16] was determined as 97; in [17], 25; in [18] it was 2; in [19], 26; in [20], 74. Besides, the Activity entry in experiment [12] is “inactive”. In addition, the 50% effective concentration (EC50) in experiment [9] came out at 9.6 µM; in [10], 18.6 µM.

The values are drawn from ChEMBL document CHEMBL4304816, “A Novel Biphenyl-based Chemotype of Retinoid X Receptor Ligands Enables Subtype and Heterodimer Preferences” (ACS Med Chem Lett, 2019).
